Experimental data published in ChEMBL document CHEMBL4043176, “Synthesis of 3-[4-(dimethylamino)phenyl]alkyl-2-oxindole derivatives and their effects on neuronal cell death” (Bioorg Med Chem Lett, 2017).
The source made the active and inactive calls. The rule behind the calls is not given here.

Key:
HT-22 [1] = assay: Cytotoxicity against mouse HT22 cells up to 100 uM after 24 hrs by LDH-release assay; assay type: cell-based; conditions: ht-22, 24 h
How it was run: (§1)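 HT22 cells exposed to compound alone, without glutamate (cytotoxicity tested up to 100 µM). Cell injury is read as lactate dehydrogenase released into the culture medium, measured with a cytotoxicity detection kit. LDH from control cultures is set at 100%.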

HT-22 [2] = assay: Neuroprotective activity against glutamate-induced neuronal cell death in mouse HT22 cells at 25 to 50 uM after 24 hrs by LDH-release assay relative to control; assay type: functional
How it was run: (§2)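 HT22 cells exposed to 10 mM glutamate together with compound at 25 or 50 µM for 24 h. Cell death read as LDH released into the culture medium (cytotoxicity detection kit). Control is LDH release from cells incubated without glutamate, set at 100%.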

HT-22 [3] = assay: Cytotoxicity against mouse HT22 cells after 24 hrs in absence of glutamate by LDH-release assay relative to control; assay type: ADME, cell-based; conditions: ht-22, 24 h; how it was run: as §1
HT-22 [4] = assay: Neuroprotective activity against glutamate-induced neuronal cell death in mouse HT22 cells at 2.5 to 10 uM after 24 hrs by LDH-release assay relative to control; assay type: functional, cell-based
How it was run: (§3)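 HT22 cells co-incubated 24 h with 10 mM glutamate plus compound at 0, 1.0, 2.5, 5.0, 10 or 25 µM. Cell death is read as LDH released into the medium. Control-culture LDH is set at 100%. IC50 values were estimated from this low-dose series; for some compounds, approximate IC50s were corrected by subtracting suppression of basal, glutamate-independent death.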

HT-22 [5] = assay: Neuroprotective activity against glutamate-induced neuronal cell death in mouse HT22 cells after 24 hrs by LDH-release assay; assay type: functional, cell-based; conditions: HT-22, 24 h; how it was run: as §3
HT-22 [6] = assay: Neuroprotective activity against glutamate-induced neuronal cell death in mouse HT22 cells at 25 uM after 24 hrs by LDH-release assay relative to control; assay type: functional; how it was run: as §2
HT-22 [7] = assay: Neuroprotective activity against glutamate-induced neuronal cell death in mouse HT22 cells at 1 to 10 uM after 24 hrs by LDH-release assay relative to control; assay type: functional, cell-based; how it was run: as §3
HT-22 [8] = assay: Neuroprotective activity against glutamate-induced neuronal cell death in mouse HT22 cells at 2.5 to 5 uM after 24 hrs by LDH-release assay relative to control; assay type: functional, cell-based; how it was run: as §3
HT-22 [9] = assay: Neuroprotective activity against glutamate-induced neuronal cell death in mouse HT22 cells at 50 uM after 24 hrs by LDH-release assay relative to control; assay type: functional, cell-based
How it was run: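 HT22 cells treated 24 h with 10 mM glutamate and compound at 0, 25 or 50 µM. Cell death is read as lactate dehydrogenase released into the culture medium, measured with a cytotoxicity detection kit. LDH of control cultures is set at 100%.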

HT-22 [10] = assay: Neuroprotective activity against glutamate-induced neuronal cell death in mouse HT22 cells at 1 to 25 uM after 24 hrs by LDH-release assay relative to control; assay type: functional, cell-based; how it was run: as §3

| SMILES | Activity (HT-22 [1]) | Activity (HT-22 [2]) | further results |
| --- | --- | --- | --- |
| CCN(CC)c1ccc(CCCC2C(=O)Nc3ccccc32)cc1 (racemic) | Non-Toxic | >100% | Activity (HT-22 [3]): Non-Toxic |
| COc1ccc2c(c1)C(C)(CCCc1ccc(N(C)C)cc1)C(=O)N2 (stereo in doubt; 8a) |  | Active |  |
| COc1ccc2c(c1)C(C)(CCOc1ccc(N(C)C)cc1)C(=O)N2 (racemic) | Non-Toxic | Active |  |
| CN(C)c1ccc(CCCC2C(=O)Nc3ccccc32)cc1 (racemic) | Non-Toxic | Active | Activity (HT-22 [4]): Active; IC50 (HT-22 [5]): 5.5 µM |
| CN(C)c1ccc(C(=O)NCCC2C(=O)Nc3ccccc32)cc1 (racemic) | Non-Toxic | inactive |  |
| CN(C)c1ccc(CCCC2C(=O)N(C)c3ccccc32)cc1 (racemic) | Non-Toxic | >100% | Activity (HT-22 [3]): Non-Toxic |
| COc1ccc2c(c1)C(C)(CCCc1ccc(N(C)C)cc1)C(=O)N2CC(=O)O (racemic) | Non-Toxic | inactive |  |
| O=C1O[C@H]([C@@H](O)CO)C(O)=C1O [ASCORBIC ACID] |  |  | Activity (HT-22 [6]): 50% |
| CN(CCCCCC1C(=O)Nc2ccccc21)c1ccccc1 (racemic) | Non-Toxic | Active |  |
| CN(C)c1ccc(CCCC2(C)C(=O)Nc3ccc(F)cc32)cc1 (racemic) | Non-Toxic | >100% | IC50 (HT-22 [5]): 1.2 µM; Activity (HT-22 [7]): Active; Activity (HT-22 [3]): Non-Toxic |
| COc1ccc2c(c1)C(C)(CCCc1ccc(N(C)C)cc1)C(=O)N2 (stereo in doubt; 8b) |  | Active |  |
| COc1ccc2c(c1)C(C)(CCCc1ccc(N(C)C)cc1)C(=O)N2CC(=O)N(C)C (centres undefined) | Non-Toxic |  |  |
| COc1ccc2c(c1)C(C)(CCCc1ccc(N(C)C)cc1)C(=O)N2 (racemic) [listing 1 of 2 here] |  | Active |  |
| CN(C)c1ccc(C(C)(C)CC2C(=O)Nc3ccccc32)cc1 (racemic) | Non-Toxic |  |  |
| COCCOc1ccc2c(c1)C(C)(CCCc1ccc(N(C)C)cc1)C(=O)N2 (centres undefined) | Non-Toxic |  |  |
| CN(C)c1cccc(CCCC2C(=O)Nc3ccccc32)c1 (racemic) | Non-Toxic | >100% | Activity (HT-22 [3]): Non-Toxic |
| COc1ccc2c(c1)C1(CCN(c3ccccc3)CC1)C(=O)N2 | Non-Toxic | inactive |  |
| CN(C)c1ccc(CCCC2(C)C(=O)Nc3ccc(O)cc32)cc1 (racemic) | Non-Toxic | >100% | Activity (HT-22 [8]): Active; IC50 (HT-22 [5]): 1.9 µM; Activity (HT-22 [3]): Non-Toxic |
| CN(C)c1ccc(CCCCC2C(=O)Nc3ccccc32)cc1 (racemic) | Non-Toxic | Active |  |
| CN(C)c1ccc(CCCC2(C)C(=O)Nc3ccccc32)cc1 (racemic) | Non-Toxic | >100% | Activity (HT-22 [3]): Non-Toxic |
| CN(Cc1ccccc1)c1ccc(CCCC2(C)C(=O)Nc3ccccc32)cc1 (racemic) | Non-Toxic | Active |  |
| CN(C)c1ccc(CCC2C(=O)Nc3ccccc32)cc1 (racemic) | Non-Toxic |  | Activity (HT-22 [9]): Active; Activity (HT-22 [6]): inactive |
| COc1ccc2c(c1)C(C)(CCCc1ccc(N(C)C)cc1)C(=O)N2 (racemic) [listing 2 of 2 here] | Non-Toxic |  |  |
| CN(C)CCCCCCCC1(C)C(=O)Nc2ccccc21 (centres undefined) | Non-Toxic | inactive |  |
| CN(C)c1ccc(CC2C(=O)Nc3ccccc32)cc1 (racemic) | Non-Toxic | Active | IC50 (HT-22 [5]): 7.1 µM; Activity (HT-22 [10]): Active |
| COc1ccc(N2C(=O)C(C)(CCCc3ccc(N(C)C)cc3)c3ccccc32)cc1 (centres undefined) | Non-Toxic |  |  |
| CN(C)c1ccc(CCCC2C(=O)Nc3ccc(C(F)(F)F)cc32)cc1 (centres undefined) | Non-Toxic |  |  |
